Reference: ChEMBL document CHEMBL1255473, “Homozygous triplicate mutations in three 16S rRNA genes responsible for high-level aminoglycoside resistance in Nocardia farcinica clinical isolates from a Canada-wide bovine mastitis epizootic” (2010)
≈ marks a conversion by molar mass, not a printed value. Calls of active or inactive are those of the source. The calls are words filed in the database; no cut-off is given here.

Legend:
Nocardia farcinica [1] = assay: Antimicrobial activity against amikacin-susceptible Nocardia farcinica IFM 10152 harboring 16s rRNA A1408G mutant after 3 days by broth microdilution method; format: functional
Outline: (§1)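 Broth microdilution in BHI medium with a range of aminoglycosides. Cells were incubated at 37°C, OD600 was measured, and the MIC was read on day 3 of incubation.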

Nocardia farcinica [2] = assay: Antimicrobial activity against amikacin-resistant Nocardia farcinica IFM 10580 after 3 days by broth microdilution method; format: functional; outline: as §1
Nocardia farcinica [3] = assay: Antimicrobial activity against amikacin-susceptible Nocardia farcinica IFM 10152 harboring 16s rRNA A1408G mutant after 5 days by broth microdilution method; format: functional
Outline: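 Broth microdilution in BHI medium across several aminoglycosides. Cells were held at 37°C and MIC was determined from OD600 on day 5 of incubation.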

Nocardia farcinica [4] = assay: Antimicrobial activity against amikacin-susceptible Nocardia farcinica IFM 10152 after 3 days by broth microdilution method; format: functional
Outline: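 Broth microdilution in BHI medium, final inoculum 10^4 CFU/ml. Host strain carried empty pNV19 vector. Cells incubated with serial aminoglycoside concentrations at 37°C for 3 days. MIC read from OD600.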

Nocardia farcinica [5] = assay: Antimicrobial activity against amikacin-susceptible Nocardia farcinica isolate IFM 10152-M2 assessed as cell growth at 1024 ug/ml after 24 hrs
Nocardia farcinica [6] = assay: Antimicrobial activity against amikacin-resistant Nocardia farcinica IFM 10580 assessed as cell growth at 1024 ug/ml at <12 hrs; format: functional, organism-based
Outline: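 Cells were cultured in the presence of 1,024 μg/ml amikacin and growth was followed over time.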

Nocardia farcinica [7] = assay: Antimicrobial activity against amikacin-susceptible Nocardia farcinica isolate IFM 10152-M2 assessed as cell growth at 1024 ug/ml after 24 hrs; format: functional, organism-based
Nocardia farcinica [8] = assay: Antimicrobial activity against amikacin-susceptible Nocardia farcinica IFM 10152-M2 expressing rrnA A1408G and rrnC A1408G mutant genes after 3 days by broth microdilution method; format: functional; conditions: IFM 10152-M2, 72 h; outline: as §1
Nocardia farcinica [9] = assay: Antimicrobial activity against amikacin-susceptible Nocardia farcinica isolate IFM 10152-M3 assessed as cell growth at 1024 ug/ml at <12 hrs; format: functional, organism-based
Nocardia farcinica [10] = assay: Antimicrobial activity against amikacin-susceptible Nocardia farcinica IFM 10152-M2 expressing wild type rrnB gene and plasmid encoded rrnA A1408G and rrnC A1408G mutant genes after 3 days by broth microdilution method; format: functional; conditions: IFM 10152-M2, 72 h; outline: as §1
Nocardia farcinica [11] = assay: Antimicrobial activity against amikacin-susceptible Nocardia farcinica IFM 10152-M3 expressing rrnA A1408G, rrnB A1408G and rrnC A1408G mutant genes after 3 days by broth microdilution method; format: functional; conditions: IFM 10152-M3, 72 h; outline: as §1

Molecule | MIC (Nocardia farcinica [1]; IFM 10152, 72 h) [µg/mL] | MIC (Nocardia farcinica [2]; IFM 10580, 72 h) [µg/mL] | MIC (Nocardia farcinica [3]; IFM 10152, 120 h) [µg/mL] | MIC (Nocardia farcinica [4]; IFM 10152, 72 h) [µg/mL] | also measured
CN[C@H]1C[C@@H](N)[C@H](O)[C@@H](O[C@@H]2O[C@H](CO)[C@H](O)[C@H]3O[C@@]4(O[C@H]23)O[C@H]([C@H](N)CO)[C@H](O)[C@H](O)[C@H]4O)[C@@H]1O | 32 (≈ 60.7 µM) | 32 (≈ 60.7 µM) | 32 (≈ 60.7 µM) | 32 (≈ 60.7 µM) | 
NCC[C@H](O)C(=O)N[C@@H]1C[C@H](N)[C@@H](O[C@H]2O[C@H](CN)[C@@H](O)[C@H](O)[C@H]2O)[C@H](O)[C@H]1O[C@H]1O[C@H](CO)[C@@H](O)[C@H](N)[C@H]1O [AMIKACIN] | 64 (≈ 109 µM) | > 1020 | > 1020 | < 1 | Activity (Nocardia farcinica [5]): inactive; Activity (Nocardia farcinica [6]): inactive; Activity (Nocardia farcinica [7]): inactive; MIC (Nocardia farcinica [8]): < 1 µg/mL; Activity (Nocardia farcinica [9]): inactive; MIC (Nocardia farcinica [10]): > 1020 µg/mL; MIC (Nocardia farcinica [11]): > 1020 µg/mL
CN[C@@H]1[C@@H](O[C@H]2O[C@H](CO)[C@@H](N)[C@H](O)[C@H]2O)OC2C[C@@H](N)[C@@H](O[C@H]3[C@H](O)[C@@H](O)[C@H](N)C[C@@H]3N)OC2[C@@H]1O (some centres undefined) [APRAMYCIN] | 64 (≈ 119 µM) | > 1020 | 256 (≈ 474 µM) | 32 (≈ 59.3 µM) | 
NCC[C@H](O)C(=O)N[C@@H]1C[C@H](N)[C@@H](O[C@H]2O[C@H](CN)CC[C@H]2N)[C@H](O)[C@H]1O[C@H]1O[C@H](CO)[C@@H](O)[C@H](N)[C@H]1O [ARBEKACIN] | 2 (≈ 3.62 µM) | > 1020 | > 1020 | < 1 | 
NC[C@@H]1O[C@H](O[C@H]2[C@@H](O)[C@H](O[C@@H]3[C@@H](O)[C@H](N)C[C@H](N)[C@H]3O[C@H]3O[C@H](CN)[C@@H](O)[C@H](O)[C@H]3N)O[C@@H]2CO)[C@H](N)[C@@H](O)[C@@H]1O [FRAMYCETIN] | > 1020 | > 1020 | > 1020 | 16 (≈ 26 µM) | 
CN[C@@H]1[C@@H](O)[C@@H](O[C@@H]2[C@@H](O)[C@H](O[C@H]3O[C@H](CN)[C@@H](O)[C@H](O)[C@H]3O)[C@@H](N)C[C@H]2NC(=O)[C@@H](O)CN)OC[C@]1(C)O [ISEPAMICIN] | 16 (≈ 28.1 µM) | > 1020 | 128 (≈ 225 µM) | < 1 | 
NC[C@H]1O[C@H](O[C@H]2[C@H](O)[C@@H](O[C@H]3O[C@H](CO)[C@@H](O)[C@H](N)[C@H]3O)[C@H](N)C[C@@H]2N)[C@H](O)[C@@H](O)[C@@H]1O [KANAMYCIN] | > 1020 | > 1020 | > 1020 | 256 (≈ 528 µM) | 
CCN[C@@H]1C[C@H](N)[C@@H](O[C@H]2OC(CN)=CC[C@H]2N)[C@H](O)[C@H]1O[C@H]1OC[C@](C)(O)[C@H](NC)[C@H]1O [NETILMICIN] | 4 (≈ 8.41 µM) | > 1020 | 32 (≈ 67.3 µM) | < 1 | 
NC[C@@H]1O[C@H](O[C@H]2[C@@H](O)[C@H](O[C@@H]3[C@@H](O)[C@H](N)C[C@H](N)[C@H]3O[C@H]3O[C@H](CO)[C@@H](O)[C@H](O)[C@H]3N)O[C@@H]2CO)[C@H](N)[C@@H](O)[C@@H]1O [PAROMOMYCIN] | > 1020 | > 1020 | > 1020 | 8 (≈ 13 µM) | 
NC[C@H]1O[C@H](O[C@H]2[C@H](O[C@@H]3O[C@H](CO)[C@@H](O)[C@H]3O)[C@@H](O)[C@H](N)C[C@@H]2N)[C@H](N)[C@@H](O)[C@@H]1O [RIBOSTAMYCIN] | > 1020 | > 1020 | > 1020 | 256 (≈ 563 µM) | 
CN[C@@H]1[C@H](O[C@H]2[C@H](O[C@H]3[C@H](O)[C@@H](O)[C@H](N=C(N)N)[C@@H](O)[C@@H]3N=C(N)N)O[C@@H](C)[C@]2(O)C=O)O[C@@H](CO)[C@H](O)[C@H]1O [STREPTOMYCIN] | 64 (≈ 110 µM) | 128 (≈ 220 µM) | 128 (≈ 220 µM) | 64 (≈ 110 µM) | 
NC[C@H]1O[C@H](O[C@H]2[C@H](O)[C@@H](O[C@H]3O[C@H](CO)[C@@H](O)[C@H](N)[C@H]3O)[C@H](N)C[C@@H]2N)[C@H](N)C[C@@H]1O [TOBRAMYCIN] | 64 (≈ 137 µM) | > 1020 | > 1020 | 32 (≈ 68.4 µM) | 
GENTAMICIN |  |  |  |  | MIC (Nocardia farcinica [1]): 256 µg/mL; MIC (Nocardia farcinica [2]): > 1020 µg/mL; MIC (Nocardia farcinica [3]): > 1020 µg/mL; MIC (Nocardia farcinica [4]): 64 µg/mL
